Ends that are not written are not given here. Peptide text beside a SMILES is read from it. * marks the point of attachment. FITC = O=C1OC2(c3ccc(O)cc3Oc3cc(O)ccc32)c2ccc(NC(=S)*)cc21
Key:
[1] = biological target: Mcl-1 (Mcl-1ΔN170ΔC23) (Homo sapiens, UniProt Q07820); assay: Fluorescence polarization assay; format: binding
In short: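 Human Mcl-1ΔN170ΔC23 was expressed His-SUMO-tagged in E. coli Rosetta BL21(DE3), Ni-purified, ULP1-cleaved, then SEC-purified. Protein was serially diluted in 20 mM Tris pH 8.0, 50 mM NaCl with FITC-labelled BH3 peptide (10 nM), shaken 1 min, and incubated 10 min at room temperature in the dark. Polarization (mP) was read in at least three replicates, and Kd was obtained by sigmoidal dose-response nonlinear regression.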

[2] = biological target: FITC-Bim BH3; assay: fluorescence polarisation
[3] = biological target: FITC-Bmf BH3; assay: fluorescence polarisation
[4] = biological target: T1, Bcl-2ΔC32ΔLoop (human, UniProt P10415;Q07817); assay: crystal structure
T1 chain: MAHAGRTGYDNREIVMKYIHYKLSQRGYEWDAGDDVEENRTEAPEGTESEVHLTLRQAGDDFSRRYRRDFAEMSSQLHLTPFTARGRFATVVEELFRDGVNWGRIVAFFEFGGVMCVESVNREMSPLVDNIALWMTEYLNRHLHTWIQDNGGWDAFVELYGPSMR

[5] = biological target: R139A Bcl-xL (human, UniProt Q07817-1 1-208, R139A); assay: fluorescence polarisation
[6] = biological target: R146A Bcl-2 (human, UniProt P10415 1-207, R146A); assay: fluorescence polarisation
Sequence of R146A Bcl-2 (P10415 1-207 R146A): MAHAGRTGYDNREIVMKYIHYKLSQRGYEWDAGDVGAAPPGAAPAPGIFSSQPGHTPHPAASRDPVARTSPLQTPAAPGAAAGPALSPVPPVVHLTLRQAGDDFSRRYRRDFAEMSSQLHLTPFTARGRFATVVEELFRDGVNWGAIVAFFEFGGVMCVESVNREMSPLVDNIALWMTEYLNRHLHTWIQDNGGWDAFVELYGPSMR

[7] = biological target: Bcl-2ΔC32 (human, UniProt P10415 1-207); assay: fluorescence polarisation
[8] = biological target: Bcl-xLΔC25 (human, UniProt Q07817-1 1-208); assay: fluorescence polarisation
[9] = biological target: Bcl-xLΔC25ΔLoop (human, UniProt Q07817-1 1-208, removes the unstructured loop between residues 46–82); assay: crystal structure

Sequence of Mcl-1 (Mcl-1ΔN170ΔC23) (Q07820 171-327 limits assumed, stated change not applied): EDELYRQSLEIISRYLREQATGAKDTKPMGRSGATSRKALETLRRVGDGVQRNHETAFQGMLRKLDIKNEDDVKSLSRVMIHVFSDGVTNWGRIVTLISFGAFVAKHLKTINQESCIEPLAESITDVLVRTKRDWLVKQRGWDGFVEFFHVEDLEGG

CC[C@H](C)[C@H](NC(=O)[C@H](CS)NC(=O)[C@H](CCC(N)=O)NC(=O)[C@H](CC(C)C)NC(=O)[C@H](CCCCN)NC(=O)[C@H](CCCNC(=N)N)NC(=O)[C@H](C)NC(=O)[C@@H](NC(=O)[C@H](CCC(N)=O)NC(=O)[C@@H](NC(=O)[C@H](CCC(=O)O)NC(=O)[C@H](C)NC(=O)[C@H](CCC(N)=O)NC(=O)[C@H](Cc1c[nH]cn1)NC(=S)Nc1ccc2c(c1)C(=O)OC21c2ccc(O)cc2Oc2cc(O)ccc21)C(C)C)[C@@H](C)CC)C(=O)N[C@@H](C)C(=O)N[C@@H](CC(=O)O)C(=O)N[C@@H](CCC(N)=O)C(=O)N[C@@H](Cc1ccccc1)C(=O)N[C@@H](Cc1c[nH]cn1)C(=O)N[C@@H](CCCNC(=N)N)C(=O)N[C@@H](CC(C)C)C(=O)N[C@@H](Cc1c[nH]cn1)C(=O)N[C@H](C(=O)N[C@@H](CCC(N)=O)C(=O)N[C@@H](CCC(N)=O)C(=O)O)C(C)C [FITC-Bmf BH3] ({FITC}-HQAEVQIARKLQCIADQFHRLHVQQ-OH)
Kd [1]: 185 nM

Mcl-1ΔN170ΔC23 (from UniProt Q07820 171-327) (domain or fragment)
Kd [2]: 5.8 nM
Kd [3]: 185 nM

Mcl-1 with Ala-227 substituted by Asp (from UniProt Q07820 171-327) (domain or fragment)
Kd [3]: 49 nM

EVQIARKLQCIADQFHRLHVQ [21-mer Bmf BH3 peptide]
binding result [4]: binds

{FITC}-HQAEVQIARKLQCIADQFHRLHVQQ [FITC-Bmf BH3]
Kd [5]: 1240 nM
Kd [6]: 623 nM
Kd [7]: 5.2 ± 0.3 nM
Kd [8]: 5.1 ± 0.4 nM

HQAEVQIARKLQCIADQFHRLHVQQ [25-mer Bmf BH3 peptide]
binding result [9]: binds
